Reference: ChEMBL document CHEMBL2321771, “Inhibition of Ebola Virus Infection: Identification of Niemann-Pick C1 as the Target by Optimization of a Chemical Probe” (ACS Med Chem Lett, 2013)
Calls of active or inactive are those of the source. The calls are words filed in the database; no cut-off is given here.

Biological target: T1, NPC intracellular cholesterol transporter 1 (Mus musculus) (UniProt O35604)
T1 sequence (whole entry): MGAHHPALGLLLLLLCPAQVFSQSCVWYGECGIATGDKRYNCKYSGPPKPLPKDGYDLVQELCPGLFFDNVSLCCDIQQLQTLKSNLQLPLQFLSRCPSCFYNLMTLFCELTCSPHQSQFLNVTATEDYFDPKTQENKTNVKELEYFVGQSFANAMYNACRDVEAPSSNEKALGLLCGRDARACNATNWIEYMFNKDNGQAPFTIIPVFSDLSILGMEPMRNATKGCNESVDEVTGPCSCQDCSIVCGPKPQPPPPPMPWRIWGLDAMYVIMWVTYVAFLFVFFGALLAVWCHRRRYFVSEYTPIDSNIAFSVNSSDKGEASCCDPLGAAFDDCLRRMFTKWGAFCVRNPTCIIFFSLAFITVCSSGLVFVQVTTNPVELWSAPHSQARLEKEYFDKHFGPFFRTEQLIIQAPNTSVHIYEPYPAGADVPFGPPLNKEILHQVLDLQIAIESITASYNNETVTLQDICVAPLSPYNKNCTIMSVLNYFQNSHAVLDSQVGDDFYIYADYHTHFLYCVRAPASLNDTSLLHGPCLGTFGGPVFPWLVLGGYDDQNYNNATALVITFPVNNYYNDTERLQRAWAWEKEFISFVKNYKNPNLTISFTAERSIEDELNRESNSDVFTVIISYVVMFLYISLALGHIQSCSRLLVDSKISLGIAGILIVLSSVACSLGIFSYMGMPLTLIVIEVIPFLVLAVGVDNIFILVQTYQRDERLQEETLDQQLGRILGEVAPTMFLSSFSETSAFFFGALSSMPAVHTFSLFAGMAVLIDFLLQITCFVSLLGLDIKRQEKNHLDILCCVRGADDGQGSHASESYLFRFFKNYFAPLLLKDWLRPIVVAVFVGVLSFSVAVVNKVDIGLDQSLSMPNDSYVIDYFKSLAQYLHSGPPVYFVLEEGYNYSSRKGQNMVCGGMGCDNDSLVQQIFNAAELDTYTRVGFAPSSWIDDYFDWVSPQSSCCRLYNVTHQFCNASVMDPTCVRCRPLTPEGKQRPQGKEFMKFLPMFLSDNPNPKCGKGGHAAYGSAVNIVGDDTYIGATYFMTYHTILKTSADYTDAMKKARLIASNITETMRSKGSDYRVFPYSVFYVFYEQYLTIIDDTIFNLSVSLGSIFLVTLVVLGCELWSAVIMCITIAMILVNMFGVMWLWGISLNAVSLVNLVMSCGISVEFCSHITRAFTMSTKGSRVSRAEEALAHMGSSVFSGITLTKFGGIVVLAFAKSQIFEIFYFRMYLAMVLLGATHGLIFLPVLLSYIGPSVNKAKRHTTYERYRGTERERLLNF
Assay: Inhibition of mouse NPC1 interaction to Ebola virus GP expressed in LE/LY membrane of CHO cells by immunoblotting
Type: cell-based
Conditions: not given
Procedure, shortened: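 Late endosome/lysosome membranes from NPC1-null CHO cells, or the same cells stably expressing mouse NPC1, were immobilized on ELISA plates. They were incubated with protease-cleaved Ebola GP in the presence of test compound at specified concentrations. After washing off unbound GP, membranes were solubilized in NP40 and bound GP was detected by GP1-antibody immunoblot. Results are representative of six experiments.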

| SMILES | inhibition |
| --- | --- |
| O=C(CC12CC3CC(CC(C3)C1)C2)NCCC(=O)N1CCN(Cc2ccccc2)CC1 | Active |
| O=C(CC12CC3CC(CC(C3)C1)C2)NCC(=O)N1CCC(Cc2ccccc2)CC1 | Active |
| O=C(CC12CC3CC(CC(C3)C1)C2)NCC(=O)N1CCN(Cc2ccccc2)CC1 | Active |

Tested on: Ebolavirus
Assay: Antiviral activity against Ebola virus by cell based luciferase reporter gene assay
Type: functional, Ebola virus sp.
Conditions: Orthoebolavirus

| SMILES | IC50 [µM] |
| --- | --- |
| CC(NC(=O)CC12CC3CC(CC(C3)C1)C2)C(=O)N1CCN(Cc2ccccc2)CC1 (stereo unspecified) | > 40 |
| O=C(CC12CC3CC(CC(C3)C1)C2)NC(CCC(=O)OCc1ccccc1)C(=O)N1CCN(Cc2ccccc2)CC1 (stereo unspecified) | 8.7 |
| COC(=O)c1ccc(CN2CCN(C(=O)CNC(=O)CC34CC5CC(CC(C5)C3)C4)CC2)cc1 | 15 |
| O=C(CC12CC3CC(CC(C3)C1)C2)NCC(=O)N1CCN(C(=O)c2ccccc2)CC1 | 3 |
| COc1ccc(CN2CCN(C(=O)CNC(=O)CC34CC5CC(CC(C5)C3)C4)CC2)cc1 | 5.4 |
| O=C(CC12CC3CC(CC(C3)C1)C2)NCC(=O)N1CCN(Cc2cccc(Br)c2)CC1 | 1 |
| O=C(CC12CC3CC(CC(C3)C1)C2)NCC(=O)N1CCN(Cc2ccccc2C(F)(F)F)CC1 | 1.8 |
| Cc1ccc(CN2CCN(C(=O)CNC(=O)CC34CC5CC(CC(C5)C3)C4)CC2)cc1 | 1.1 |
| O=C(CNC(=O)C12CC3CC(CC(C3)C1)C2)N1CCN(Cc2ccccc2)CC1 | 29 |
| CC(C)(C)CC(=O)NCC(=O)N1CCN(Cc2ccccc2)CC1 | > 40 |
| Cc1cccc(COc2ccccc2CN2CCN(C(=O)CNC(=O)CC34CC5CC(CC(C5)C3)C4)CC2)c1 | 0.35 |
| O=C(CC12CC3CC(CC(C3)C1)C2)NCC(=O)N1CCN(Cc2ccc(Cl)cc2Cl)CC1 | 6.6 |
| O=C(CC12CC3CC(CC(C3)C1)C2)NCC(=O)N1CCN(Cc2ccc(Cl)c(Cl)c2)CC1 | 0.75 |
| O=C(CC12CC3CC(CC(C3)C1)C2)NCC(=O)N1CCN(Cc2ccccc2OCc2ccccc2[N+](=O)[O-])CC1 | 1.6 |
| O=C(CC12CC3CC(CC(C3)C1)C2)NCC(=O)N1CCN(Cc2ccccc2OCc2cccnc2)CC1 | 2.1 |
| O=C(CC12CC3CC(CC(C3)C1)C2)NCC(=O)N1CCN(Cc2ccccc2OCc2ccccc2)CC1 | 2 |
| COC(=O)c1cccc(COc2ccccc2CN2CCN(C(=O)CNC(=O)CC34CC5CC(CC(C5)C3)C4)CC2)c1 | 2.4 |
| O=C(CC12CC3CC(CC(C3)C1)C2)NCC(=O)N1CCN(Cc2ccccc2Cl)CC1 | 3.2 |
| O=C(CC12CC3CC(CC(C3)C1)C2)NCC(=O)N1CCN(Cc2ccc(C(=O)O)cc2)CC1 | > 40 |
| CC(C)C(NC(=O)CC12CC3CC(CC(C3)C1)C2)C(=O)N1CCN(Cc2ccccc2)CC1 (stereo unspecified) | > 40 |
| COC(=O)c1ccccc1CN1CCN(C(=O)CNC(=O)CC23CC4CC(CC(C4)C2)C3)CC1 | 8 |
| N#Cc1ccc(COc2ccccc2CN2CCN(C(=O)CNC(=O)CC34CC5CC(CC(C5)C3)C4)CC2)cc1 | 4.4 |
| N#Cc1ccc(CN2CCN(C(=O)CNC(=O)CC34CC5CC(CC(C5)C3)C4)CC2)cc1 | 8 |

| SMILES | IC50 [µM] |
| --- | --- |
| O=C(CC12CC3CC(CC(C3)C1)C2)NCC(=O)N1CCN(Cc2ccccc2C(=O)O)CC1 | > 40 |
| Cc1cccc(CN2CCN(C(=O)CNC(=O)CC34CC5CC(CC(C5)C3)C4)CC2)c1 | 1.1 |
| O=C(CC12CC3CC(CC(C3)C1)C2)NCCC(=O)N1CCN(Cc2ccccc2)CC1 | 17 |
| O=C(Cc1ccccc1)NCC(=O)N1CCN(Cc2ccccc2)CC1 | > 40 |
| Cc1cc(O)cc(C)c1CN1CCN(C(=O)CNC(=O)CC23CC4CC(CC(C4)C2)C3)CC1 | 8 |
| O=C(CC12CC3CC(CC(C3)C1)C2)NCC(=O)N1CCN(Cc2ccc(O)cc2)CC1 | 7 |
| O=C(CC12CC3CC(CC(C3)C1)C2)NCC(=O)N1CCN(Cc2cccc3ccccc23)CC1 | 3.4 |
| N#Cc1ccccc1CN1CCN(C(=O)CNC(=O)CC23CC4CC(CC(C4)C2)C3)CC1 | 3.9 |
| O=C(CC12CC3CC(CC(C3)C1)C2)NCC(=O)N1CCC(Cc2ccccc2)CC1 | 1.3 |
| CN(C)C(=O)c1ccc(COc2ccccc2CN2CCN(C(=O)CNC(=O)CC34CC5CC(CC(C5)C3)C4)CC2)cc1 | 3.3 |
| O=C(CC12CC3CC(CC(C3)C1)C2)NCC(=O)N1CCN(Cc2ccc3ccccc3c2)CC1 | 3 |
| O=C(CC12CC3CC(CC(C3)C1)C2)NCC(=O)N1CCN(Cc2ccccn2)CC1 | 8.5 |
| O=C(CC12CC3CC(CC(C3)C1)C2)NCC(=O)N1CCN(Cc2ccc(Cl)cc2)CC1 | 2.5 |
| O=C(CC12CC3CC(CC(C3)C1)C2)NCC(=O)N1CCN(Cc2cc(Br)ccc2O)CC1 | 0.5 |
| O=C(CC12CC3CC(CC(C3)C1)C2)NCC(=O)N1CCN(Cc2ccccc2)CC1 | 1.3 |
| CNC(=O)c1ccc(COc2ccccc2CN2CCN(C(=O)CNC(=O)CC34CC5CC(CC(C5)C3)C4)CC2)cc1 | 2.1 |
| O=C(CC12CC3CC(CC(C3)C1)C2)NCC(=O)N1CCN(Cc2cccc(OCc3ccccc3)c2)CC1 | 4 |
| O=C(CC12CC3CC(CC(C3)C1)C2)NCC(=O)N1CCN(Cc2ccccc2OCc2ccc(C(=O)O)cc2)CC1 | 4 |
| O=C(CC1CCCCC1)NCC(=O)N1CCN(Cc2ccccc2)CC1 | > 40 |
| CC(OCc1ccccc1)C(NC(=O)CC12CC3CC(CC(C3)C1)C2)C(=O)N1CCN(Cc2ccccc2)CC1 (stereo unspecified) | 29 |
| CC(O)C(NC(=O)CC12CC3CC(CC(C3)C1)C2)C(=O)N1CCN(Cc2ccccc2)CC1 (stereo unspecified) | > 40 |
| O=C(CC12CC3CC(CC(C3)C1)C2)NCC(=O)N1CCN(Cc2ccccc2OCc2ccc([N+](=O)[O-])cc2)CC1 | 1.7 |
| O=C(CC12CC3CC(CC(C3)C1)C2)NCC(=O)N1CCN(Cc2ccncc2)CC1 | 14.5 |

| SMILES | IC50 [µM] |
| --- | --- |
| O=C(CC12CC3CC(CC(C3)C1)C2)NCC(=O)N1CCN(Cc2ccccc2O)CC1 | 2.9 |
| O=C(NCC(=O)N1CCN(Cc2ccccc2)CC1)c1ccccc1 | 31 |
| O=C(CC12CC3CC(CC(C3)C1)C2)NCC(=O)N1CCN(Cc2cccc(C(=O)O)c2)CC1 | > 40 |
| CN(CC(=O)N1CCN(Cc2ccccc2)CC1)C(=O)CC12CC3CC(CC(C3)C1)C2 | 6.7 |
| N#Cc1cccc(CN2CCN(C(=O)CNC(=O)CC34CC5CC(CC(C5)C3)C4)CC2)c1 | 1.2 |
| O=C(CC12CC3CC(CC(C3)C1)C2)NCC(=O)N1CCN(Cc2ccc(Br)cc2)CC1 | 3.2 |
| O=C(CC12CC3CC(CC(C3)C1)C2)NCC(=O)N1CCN(Cc2ccccc2Br)CC1 | 3.4 |
| COc1ccccc1CN1CCN(C(=O)CNC(=O)CC23CC4CC(CC(C4)C2)C3)CC1 | 2.1 |
| COc1cccc(COc2ccccc2CN2CCN(C(=O)CNC(=O)CC34CC5CC(CC(C5)C3)C4)CC2)c1 | 1.9 |
| O=C(CC12CC3CC(CC(C3)C1)C2)NCC(=O)N1CCN(C(c2ccccc2)c2ccccc2)CC1 | > 10 |
| N#CCC(NC(=O)CC12CC3CC(CC(C3)C1)C2)C(=O)N1CCN(Cc2ccccc2)CC1 (stereo unspecified) | 22 |
| O=C(NCC(=O)N1CCN(Cc2ccccc2)CC1)C1CCCCC1 | 27 |
| O=C(CC12CC3CC(CC(C3)C1)C2)NCC(=O)N1CCN(Cc2cccnc2)CC1 | 6.8 |
| O=C(Cc1ccc(Cl)cc1)NCC(=O)N1CCN(Cc2ccccc2)CC1 | 19 |
| CC(C)CC(NC(=O)CC12CC3CC(CC(C3)C1)C2)C(=O)N1CCN(Cc2ccccc2)CC1 (stereo unspecified) | 29 |
| O=C(CC12CC3CC(CC(C3)C1)C2)NCC(=O)N1CCN(Cc2ccccc2OCc2ccncc2)CC1 | 0.8 |
| COC(=O)c1cccc(CN2CCN(C(=O)CNC(=O)CC34CC5CC(CC(C5)C3)C4)CC2)c1 | 14 |
| O=C(CC12CC3CC(CC(C3)C1)C2)NCC(=O)N1CCN(Cc2ccccc2OCc2cccc(Br)c2)CC1 | 2.4 |
| O=C(CC12CC3CC(CC(C3)C1)C2)NCC(=O)N1CCN(Cc2cccc(C(F)(F)F)c2)CC1 | 2.6 |
| CC(=O)Nc1ccc(CN2CCN(C(=O)CNC(=O)CC34CC5CC(CC(C5)C3)C4)CC2)cc1 | 7.5 |
| O=C(CC12CC3CC(CC(C3)C1)C2)NCCCC(=O)N1CCN(Cc2ccccc2)CC1 | 22 |
| COc1cccc(CN2CCN(C(=O)CNC(=O)CC34CC5CC(CC(C5)C3)C4)CC2)c1 | 2 |
